Assays:
[1] = target: T1, Indoleamine 2,3-dioxygenase 1 (Homo sapiens, UniProt P14902); experiment: Inhibition of IDO1 in recombinant IFN-gamma induced human HeLa cells incubated for 18 hrs by fluorescence microplate reader assay
Summary of the method: (§1)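 HeLa (human) or M109 (murine) cells induced with IFNγ to express IDO1, then cellular IDO1 activity measured; values are the average of N = 2 unless noted.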

[2] = target: Indoleamine 2,3-dioxygenase 1 (Mus musculus, UniProt P28776); experiment: Inhibition of IDO1 in recombinant IFN-gamma induced mouse M109 cells incubated for 18 hrs by fluorescence microplate reader assay; format: cell-based; summary of the method: as §1
[3] = Metabolic stability in human liver microsomes assessed as parent compound remaining at 0.5 uM after 10 mins; format: ADME, Microsome; settings: read-out: Stabilty
Summary of the method: (§2)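 Parent compound at 0.5 μM incubated 10 min with 1 mg/mL human, mouse or rat liver microsomes; fraction of parent remaining reported; average of N = 2 unless noted.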

[4] = Metabolic stability in mouse liver microsomes assessed as parent compound remaining at 0.5 uM after 10 mins; format: ADME, Microsome; settings: read-out: Stabilty; summary of the method: as §2
[5] = Metabolic stability in rat liver microsomes assessed as parent compound remaining at 0.5 uM after 10 mins; format: ADME, Microsome; settings: read-out: Stabilty; summary of the method: as §2
[6] = target: T1, Indoleamine 2,3-dioxygenase 1; experiment: Inhibition of IDO1 in IFN-gamma/LPS induced human whole blood assessed as tryptophan/kynurenine level measured after 18 hrs by RapidFire mass spectrometry; format: tissue-based
[7] = target: T2, Nuclear receptor subfamily 1 group I member 2 (Homo sapiens, UniProt O75469); experiment: Transactivation of PXR (unknown origin) assessed as CYP450 induction
T2 sequence (O75469 whole entry): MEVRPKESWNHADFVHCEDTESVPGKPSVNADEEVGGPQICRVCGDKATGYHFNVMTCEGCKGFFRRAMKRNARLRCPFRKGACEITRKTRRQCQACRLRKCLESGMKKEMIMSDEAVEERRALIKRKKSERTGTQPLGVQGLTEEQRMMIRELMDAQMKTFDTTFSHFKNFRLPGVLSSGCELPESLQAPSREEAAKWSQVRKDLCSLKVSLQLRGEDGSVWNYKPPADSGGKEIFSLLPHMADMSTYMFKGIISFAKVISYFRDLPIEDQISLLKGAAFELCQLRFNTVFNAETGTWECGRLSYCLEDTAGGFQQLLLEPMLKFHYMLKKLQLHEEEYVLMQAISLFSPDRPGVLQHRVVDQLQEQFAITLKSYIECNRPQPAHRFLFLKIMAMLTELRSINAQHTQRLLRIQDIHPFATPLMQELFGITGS

PXR (NR1I2) = target: T3, PXR (NR1I2) (Homo sapiens, UniProt O75469); experiment: Transactivation of PXR (unknown origin) assessed as CYP450 induction relative to rifampicin
T3 sequence (O75469 whole entry): T2 sequence (O75469 whole entry)

T1 sequence (P14902 whole entry): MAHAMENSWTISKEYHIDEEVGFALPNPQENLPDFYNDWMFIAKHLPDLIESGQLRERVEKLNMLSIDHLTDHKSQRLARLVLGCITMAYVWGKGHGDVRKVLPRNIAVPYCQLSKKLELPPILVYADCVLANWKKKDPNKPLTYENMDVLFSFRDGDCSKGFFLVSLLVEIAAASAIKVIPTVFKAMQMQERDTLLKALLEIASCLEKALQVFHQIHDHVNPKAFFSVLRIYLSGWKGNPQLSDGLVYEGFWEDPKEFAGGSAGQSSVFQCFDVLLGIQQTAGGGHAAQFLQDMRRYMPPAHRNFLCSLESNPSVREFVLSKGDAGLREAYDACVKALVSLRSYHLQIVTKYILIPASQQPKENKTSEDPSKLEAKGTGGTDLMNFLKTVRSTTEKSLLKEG
Sequence of Indoleamine 2,3-dioxygenase 1 (Mus musculus, UniProt P28776) (P28776 whole entry): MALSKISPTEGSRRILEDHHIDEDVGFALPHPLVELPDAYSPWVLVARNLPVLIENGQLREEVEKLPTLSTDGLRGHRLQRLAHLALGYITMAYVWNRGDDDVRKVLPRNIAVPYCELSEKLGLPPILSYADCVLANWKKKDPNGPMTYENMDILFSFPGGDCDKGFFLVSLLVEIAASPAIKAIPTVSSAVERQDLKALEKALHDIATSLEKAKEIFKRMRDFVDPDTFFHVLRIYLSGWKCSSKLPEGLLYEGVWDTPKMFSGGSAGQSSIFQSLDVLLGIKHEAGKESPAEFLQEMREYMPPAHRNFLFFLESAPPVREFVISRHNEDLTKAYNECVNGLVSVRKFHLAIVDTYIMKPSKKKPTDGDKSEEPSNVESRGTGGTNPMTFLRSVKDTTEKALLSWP

- IC50 [1]: 13 nM
- IC50 [2]: 148 nM
- remaining at 10 min, 0.5 µM [3]: 83%
- remaining at 10 min, 0.5 µM [4]: 39%
- remaining at 10 min, 0.5 µM [5]: 88%
- IC50 [6]: 459 nM
- EC50 [7]: > 50000 nM
- Emax (PXR (NR1I2)): > 50%
SMILES: CCC(Nc1nnc(-c2ccc(OC)cc2)o1)[C@H]1CC[C@H](Oc2ccnc3ccccc23)CC1 (stereo partly drawn)

Source: ChEMBL document CHEMBL4715934, “Discovery of Imidazopyridines as Potent Inhibitors of Indoleamine 2,3-Dioxygenase 1 for Cancer Immunotherapy” (ACS Med Chem Lett, 2021)
